Laboratory results published in ChEMBL document CHEMBL2150971, “Selective depletion of mutant p53 by cancer chemopreventive isothiocyanates and their structure-activity relationships” (J Med Chem, 2011).
Activity calls are given as the source filed them. The rule behind the calls is not given here.

Tests used:
[1] = system: Cellular tumor antigen p53 (Homo sapiens), P04637 [G245C]; assay: Induction of p53 G245C mutant depletion in human NCI-H596 cells at 20 uM by immunoblot analysis; format: cell-based
[2] = system: Cellular tumor antigen p53 (Homo sapiens), P04637 [R280K]; assay: Induction of p53 R280K mutant depletion in human MDA-MB-231 cells at 10 uM by immunoblot analysis; format: cell-based
Outline: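 MDA-MB-231 cells treated with 10 µM for 24 h; whole-cell lysates immunoblotted for p53 (DO-1) with β-actin loading control, ECL.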

[3] = system: Cellular tumor antigen p53 (Homo sapiens), P04637 [G245C]; assay: Induction of covalent cysteine modification at p53 G245C mutant in human NCI-H596 cells at 100 uM incubated for 1 hr by monochlorobimane fluorometric assay; format: cell-based
MDA-MB-231 [4] = assay: Induction of apoptosis in human MDA-MB-231 cells expressing p53 R280K mutant at 10 uM incubated for 24 hrs by FITC/Annexin-V staining method; format: functional, cell-based
Outline: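 MDA-MB-231 cells at 40–50% confluency treated with DMSO or 10 µM in DMSO for 24 h; washed in cold PBS, stained with FITC-Annexin V and propidium iodide, analysed by flow cytometry; early apoptotic (Annexin V+/PI−) fraction; mean ± SD of three experiments, unequal-variance two-sample t-test.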

[5] = system: Cellular tumor antigen p53 (Homo sapiens), P04637 [G245C]; assay: Induction of conformational changes in p53 G245C mutant in human NCI-H596 cells at 60 uM incubated for 1 hr at 32 degC by tryptophan fluorescence emission spectroscopy; format: cell-based
Outline: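 6 µM purified G245C p53 DNA-binding domain incubated 1 h at 32 °C alone, with DMSO or 60 µM agent; intrinsic fluorescence emission 285–400 nm, excitation 280 nm, slit 5 nm, 3 scans averaged.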

[6] = system: Cellular tumor antigen p53 (Homo sapiens), P04637 [G245C]; assay: Induction of p53 G245C mutant depletion in human NCI-H596 cells at 40 uM incubated for 2 hrs by immunoblot analysis; format: cell-based
Outline: (§1)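 H596 cells (G245C p53), maintained in DMEM or RPMI-1640 with 10% FBS, treated either at 15 µM for varying times up to 24 h or at varying concentrations (10–60 µM) for 2 h; whole-cell lysates, equal protein on SDS gels, PVDF, blotted with p53 DO-1 and β-actin antibodies, ECL.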

[7] = system: Cellular tumor antigen p53 (Homo sapiens), P04637 [G245C]; assay: Induction of p53 G245C mutant depletion in human NCI-H596 cells at 20 uM incubated for 2 hrs by immunoblot analysis; format: cell-based; outline: as §1
[8] = system: Cellular tumor antigen p53 (Homo sapiens), P04637 [G245C]; assay: Induction of p53 G245C mutant depletion in human NCI-H596 cells at 10 uM incubated for 2 hrs by immunoblot analysis; format: cell-based; outline: as §1
[9] = system: Cellular tumor antigen p53 (Homo sapiens), P04637 [G245C]; assay: Induction of p53 G245C mutant depletion in human NCI-H596 cells at 60 uM after 2 hrs by immunoblot analysis; format: cell-based; outline: as §1
[10] = system: Cellular tumor antigen p53 (Homo sapiens), P04637 [G245C]; assay: Induction of p53 G245C mutant depletion in human NCI-H596 cells at 15 uM up to 24 hrs by immunoblot analysis; format: cell-based; outline: as §1
[11] = target: Cellular tumor antigen p53 (Homo sapiens) (UniProt P04637); assay: Induction of p53 depletion in human MCF7 cells at 20 uM incubated for 2 to 24 hrs by immunoblot analysis; format: cell-based
Outline: (§2)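 Wild-type p53 lines HCT116, A549 and MCF-7 treated with 20 µM for 2, 4, 8 and 24 h; lysates immunoblotted for p53 (DO-1) and β-actin, ECL.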

MDA-MB-231 [12] = assay: Induction of apoptosis in human MDA-MB-231 cells expressing p53 R280K mutant assessed as caspase-3 activation incubated for 24 hrs; format: functional, cell-based
Outline: (§3)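 Cells treated with DMSO or drug for 24 h, lysed in ice-cold kit buffer; 100–200 µg protein incubated with Ac-DEVD-p-nitroaniline at 37 °C for 2–4 h; p-nitroanilide read at 405 nm; mean ± SD of three independent experiments.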

MCF7 = assay: Induction of apoptosis in human MCF7 cells expressing wild type p53 assessed as caspase-3 activation incubated for 24 hrs; format: functional, cell-based; outline: as §3
A549 = assay: Induction of apoptosis in human A549 cells expressing wild type p53 assessed as caspase-3 activation incubated for 24 hrs; format: functional, cell-based; outline: as §3
H1299 [13] = assay: Induction of non-temperature sensitive p53 175H mutant depletion in human H1299 cells at 15 uM incubated for 24 hrs at 32.5 degC by immunoblot analysis; format: cell-based
H1299 [14] = assay: Induction of temperature sensitive p53 143A mutant depletion in human H1299 cells at 15 uM incubated for 24 hrs at 37 degC by immunoblot analysis; format: cell-based
NCI-H596 [15] = assay: Effect on Bax protein expression in human NCI-H596 cells by immunoblot analysis; format: functional, cell-based
Outline: (§4)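 H596 lung cancer cells treated with 15 µM; whole-cell lysates in HEPES pH 7.4/Triton X-100 lysis buffer with protease and phosphatase inhibitors; equal protein resolved on 4–12% Bis-Tris gels, transferred to PVDF, immunoblotted; ECL detection.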

[16] = system: Cellular tumor antigen p53 (Homo sapiens), P04637 [R273H]; assay: Induction of p53 R273H mutant depletion in human MDA-MB-468 cells at 15 uM by immunoblot analysis; format: cell-based; conditions: TDE = time-dependent effect
Outline: (§5)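 Mutant-p53 lines SCC-4, MDA-MB-468 and MDA-MB-231 exposed to 15 µM for a time course; lysates immunoblotted with p53 DO-1 and β-actin antibodies, ECL detection.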

[17] = system: Cellular tumor antigen p53 (Homo sapiens), P04637 [G245C]; assay: Induction of p53 G245C mutant depletion in human NCI-H596 cells at 15 uM by immunoblot analysis; format: cell-based; conditions: TDE = time-dependent effect; outline: as §1
HCT-116 = assay: Induction of apoptosis in human HCT116 cells expressing wild type p53 assessed as caspase-3 activation incubated for 24 hrs; format: functional, cell-based; outline: as §3
NCI-H596 [18] = assay: Effect on HSP90 protein expression in human NCI-H596 cells by immunoblot analysis; format: functional, cell-based; outline: as §4
[19] = target: Cellular tumor antigen p53 (Homo sapiens) (UniProt P04637); assay: Induction of p53 activation in human MCF7 cells at 20 uM incubated for 24 hrs by immunoblot analysis; format: cell-based; outline: as §2
DU-145 = assay: Induction of p53 […] mutant depletion in human DU145 cells at 10 uM by immunoblot analysis; format: cell-based; conditions: TDE = time-dependent effect
Outline: (§6)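 DU145 and SW480 cells exposed to 10 µM for a time course; lysates immunoblotted with p53 DO-1 and β-actin antibodies, ECL detection.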

H1299 [20] = assay: Induction of temperature sensitive p53 143A mutant depletion in human H1299 cells at 15 uM incubated for 24 hrs at 32.5 degC by immunoblot analysis; format: cell-based
SW480 = assay: Induction of apoptosis in human SW480 cells expressing p53 R273H mutant assessed as caspase-3 activation incubated for 24 hrs; format: functional, cell-based; outline: as §3
[21] = system: Cellular tumor antigen p53 (Homo sapiens), P04637 [P151S]; assay: Induction of p53 P151S mutant depletion in human SCC4 cells at 15 uM by immunoblot analysis; format: cell-based; conditions: SCC-4, TDE = time-dependent effect; outline: as §5
[22] = system: Cellular tumor antigen p53 (Homo sapiens), P04637 [R273H]; assay: Induction of p53 R273H mutant depletion in human SW480 cells at 10 uM by immunoblot analysis; format: cell-based; conditions: TDE = time-dependent effect; outline: as §6
[23] = system: Cellular tumor antigen p53 (Homo sapiens), P04637 [G245C]; assay: Induction of p53 G245C mutant depletion in human NCI-H596 cells incubated for 2 to 6 hrs by immunoblot analysis; format: cell-based; outline: as §1
NCI-H596 [24] = assay: Effect on JNK protein expression in human NCI-H596 cells by immunoblot analysis; format: functional, cell-based; outline: as §4
[25] = target: Cellular tumor antigen p53 (Homo sapiens) (UniProt P04637); assay: Induction of p53 depletion in human MCF10A cells at 15 uM incubated for 2 to 24 hrs by immunoblot analysis; format: cell-based; conditions: MCF-10A
Outline: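 MCF-10A normal mammary epithelial cells treated with 15 µM for 2, 4, 8 and 24 h; lysates immunoblotted for p53 (DO-1) and β-actin, ECL.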

[26] = target: Cellular tumor antigen p53 (Homo sapiens) (UniProt P04637); assay: Induction of p53 depletion in human HCT116 cells at 20 uM incubated for 2 to 24 hrs by immunoblot analysis; format: cell-based; conditions: HCT-116; outline: as §2
[27] = system: Cellular tumor antigen p53 (Homo sapiens), P04637 [R280K]; assay: Induction of p53 R280K mutant depletion in human MDA-MB-231 cells at 15 uM by immunoblot analysis; format: cell-based; conditions: TDE = time-dependent effect; outline: as §5
NCI-H596 [28] = assay: Effect on DR5 protein expression in human NCI-H596 cells by immunoblot analysis; format: functional, cell-based; outline: as §4
[29] = target: Cellular tumor antigen p53 (Homo sapiens) (UniProt P04637); assay: Induction of p53 depletion in human A549 cells at 20 uM incubated for 2 to 24 hrs by immunoblot analysis; format: cell-based; outline: as §2
NCI-H596 [30] = assay: Effect on p53 mRNA expression in human NCI-H596 cells at 15 uM incubated for 2 to 6 hrs by RT-PCR; format: functional, cell-based
Outline: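 H596 cells exposed to 15 µM for 2, 4 and 6 h, vehicle DMSO; total RNA extracted, one-step RT-PCR for p53 and β-actin mRNA.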

NCI-H596 [31] = assay: Induction of apoptosis in human NCI-H596 cells expressing p53 G245C mutant assessed as caspase-3 activation incubated for 24 hrs; format: functional, cell-based; outline: as §3
MDA-MB-468 = assay: Induction of apoptosis in human MDA-MB-468 cells expressing p53 R273H mutant assessed as caspase-3 activation incubated for 24 hrs; format: functional, cell-based; outline: as §3
H1299 [32] = assay: Induction of non-temperature sensitive p53 175H mutant depletion in human H1299 cells at 15 uM incubated for 24 hrs at 37 degC by immunoblot analysis; format: cell-based

## S=C=NCCCCCCc1ccccc1
[1]
  Activity: Active
[2]
  Activity: Active

## S=C=NCC(c1ccccc1)c1ccccc1
[3]
  Activity: Active
[1]
  Activity: Active
[2]
  Activity: Active
MDA-MB-231 [4]
  Activity: Active

## S=C=NCCCCCc1ccccc1
[1]
  Activity: Active
[2]
  Activity: Active

## C[S+]([O-])CCCCN=C=S (centres undefined)
[3]
  Activity: inactive
[5]
  Activity: inactive
[6]
  Activity: inactive
[1]
  Activity: inactive
[2]
  Activity: inactive
MDA-MB-231 [4]
  Activity: inactive

## S=C=Nc1ccccc1
[3]
  Activity: inactive
[1]
  Activity: inactive
[2]
  Activity: inactive

## S=C=NCC1CCCCC1
[3]
  Activity: inactive
[1]
  Activity: inactive
[2]
  Activity: inactive
MDA-MB-231 [4]
  Activity: inactive

## S=C=NCCCc1ccccc1
[3]
  Activity: Active
[1]
  Activity: Active
[2]
  Activity: Active
MDA-MB-231 [4]
  Activity: Active

## S=C=NCCCCc1ccccc1
[1]
  Activity: Active
[2]
  Activity: Active
MDA-MB-231 [4]
  Activity: Active

## S=C=NCc1ccc(Cl)cc1
[3]
  Activity: Active
[1]
  Activity: Active
[2]
  Activity: Active

## C=CCN=C=S
[3]
  Activity: inactive
[6]
  Activity: inactive
[1]
  Activity: inactive
[2]
  Activity: inactive

## S=C=NCc1ccccc1
[7]
  Activity: Active
[8]
  Activity: Active
[3]
  Activity: Active
[5]
  Activity: Active
[1]
  Activity: Active
[2]
  Activity: Active
MDA-MB-231 [4]
  Activity: Active

## CNCCc1ccccc1
[9]
  Activity: inactive
[10]
  Activity: inactive
[1]
  Activity: inactive

## C[C@@H](N=C=S)c1ccccc1
[5]
  Activity: Active
[1]
  Activity: inactive
[2]
  Activity: inactive

## S=C=NCc1ccc(Oc2ccccc2)cc1
[5]
  Activity: Active
[1]
  Activity: Active
[2]
  Activity: Active

## COc1ccc(CN=C=S)cc1
[3]
  Activity: Active
[1]
  Activity: Active
[2]
  Activity: Active

## S=C=NC(c1ccccc1)(c1ccccc1)c1ccccc1
[3]
  Activity: inactive
[1]
  Activity: inactive
[2]
  Activity: inactive
MDA-MB-231 [4]
  Activity: inactive

## S=C=NCCc1ccccc1
[11]
  Activity: inactive
MDA-MB-231 [12]
  Activity: Active
MCF7
  Activity: inactive
A549
  Activity: inactive
H1299 [13]
  Activity: Active
H1299 [14]
  Activity: Active
[3]
  Activity: Active
NCI-H596 [15]
  Activity: inactive
[16]
  Activity: tde
[17]
  Activity: tde
HCT-116
  Activity: inactive
NCI-H596 [18]
  Activity: inactive
[19]
  Activity: Active
[1]
  Activity: Active
DU-145
  Activity: tde
H1299 [20]
  Activity: inactive
SW480
  Activity: Active
[21]
  Activity: tde
[22]
  Activity: tde
[23]
  Activity: Dose-dependent effect
NCI-H596 [24]
  Activity: inactive
[2]
  Activity: Active
[25]
  Activity: inactive
[26]
  Activity: inactive
[27]
  Activity: tde
NCI-H596 [28]
  Activity: inactive
[29]
  Activity: inactive
NCI-H596 [30]
  Activity: inactive
NCI-H596 [31]
  Activity: Active
MDA-MB-468
  Activity: Active
H1299 [32]
  Activity: Active
